# Assay results reported in publication PMC2261226 (EMBO Reports, 2008).
# Substitutions are numbered along the chain they refer to.
# Experiments:
# AIRE–PHD1 wild type [1] = molecular target: AIRE–PHD1 wild type (UniProt O43918); assay: other fluorescence titration
# AIRE–PHD1 wild type [2] = molecular target: AIRE–PHD1 wild type (UniProt O43918); assay: ITC
# AIRE–PHD1 WT [3] = molecular target: AIRE–PHD1 WT (Homo sapiens, UniProt O43918); assay: Tryptophan fluorescence titration, AIRE-PHD1 wild type; format: binding
# AIRE–PHD1 V301M = molecular target: T1, AIRE–PHD1 V301M (Homo sapiens, UniProt O43918, V301M); assay: Tryptophan fluorescence titration, AIRE-PHD1 V301M; format: binding
# T1 sequence (O43918 296-343 V301M limits assumed): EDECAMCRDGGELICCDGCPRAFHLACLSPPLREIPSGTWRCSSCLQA
# How it was run: (§1)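 Tryptophan fluorescence spectroscopy titration of AIRE–PHD1 point mutants with histone H3 peptides: H3K4me0 for all; D297A also with H3K4me3. Dissociation constants were derived from the titrations. ND denotes binding too weak to quantify reliably.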
# AIRE–PHD1 C311Y = molecular target: T2, AIRE–PHD1 C311Y (Homo sapiens, UniProt O43918, C311Y); assay: Tryptophan fluorescence titration, AIRE-PHD1 C311Y; format: binding
# T2 sequence (O43918 296-343 C311Y limits assumed): T1 sequence (O43918 296-343 V301M limits assumed) with M6V, C16Y
# How it was run: as §1
# AIRE–PHD1 D297A [4] = molecular target: T3, AIRE–PHD1 D297A (Homo sapiens, UniProt O43918, D297A); assay: Tryptophan fluorescence titration, AIRE-PHD1 D297A; format: binding
# T3 sequence (O43918 290-349 D297A): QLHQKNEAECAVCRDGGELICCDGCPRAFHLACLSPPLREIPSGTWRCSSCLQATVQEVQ
# How it was run: as §1
# AIRE–PHD1 D312A [5] = molecular target: T4, AIRE–PHD1 D312A (Homo sapiens, UniProt O43918, D312A); assay: Tryptophan fluorescence titration, AIRE-PHD1 D312A; format: binding
# T4 sequence (O43918 296-343 D312A limits assumed): T1 sequence (O43918 296-343 V301M limits assumed) with M6V, D17A
# How it was run: as §1
# AIRE–PHD1 WT [6] = molecular target: T5, AIRE–PHD1 WT (Homo sapiens, UniProt O43918); assay: biochemical; format: binding
# T5 sequence (O43918 293-349 limits assumed): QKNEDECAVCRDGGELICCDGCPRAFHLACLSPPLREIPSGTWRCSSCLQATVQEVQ
# AIRE–PHD1 D297A [7] = molecular target: T3, AIRE–PHD1 D297A; assay: Isothermal titration calorimetry, AIRE-PHD1 D297A; format: binding
# AIRE–PHD1 D312A [8] = molecular target: T4, AIRE–PHD1 D312A; assay: Isothermal titration calorimetry, AIRE-PHD1 D312A; format: binding
# How it was run: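 ITC of H3K4me0 (histone H3, non-methylated K4) peptide binding to the AIRE–PHD1 D312A mutant. Sequential heat pulses were integrated, corrected for heat of dilution, and fit to a single-site binding model by nonlinear least squares to give N, Kd, ΔH and ΔS. ND denotes binding too weak to quantify reliably.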
# AIRE–PHD1 = assay: Histone pull-down after EDTA treatment; conditions: 50 mM EDTA, overnight 4 °C prior to histone binding
# How it was run: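 AIRE–PHD1 expressed as a glutathione-S-transferase (GST) fusion and incubated with whole histones. Bound H3 detected by western blot with anti-H3; GST-PHD protein visualised by Coomassie staining.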
# AIRE–PHD1 wild type [9] = molecular target: AIRE–PHD1 wild type (UniProt O43918); assay: NMR titration
compound,measurement,setting,value
"histone H3 N-terminal peptide H3K4me2 (NMR, fluorescence, ITC)",Kd,AIRE–PHD1 wild type [1],> 500 µM
same,Kd,AIRE–PHD1 wild type [2],714 µM
C[C@H](N)C(=O)N[C@@H](CCCNC(=N)N)C(=O)N[C@H](C(=O)N[C@@H](CCCCN)C(=O)N[C@@H](CCC(N)=O)C(=O)N[C@H](C(=O)N[C@@H](C)C(=O)N[C@@H](CCCNC(=N)N)C(=O)N[C@@H](CCCCN)C(=O)N[C@@H](CO)C(=O)O)[C@@H](C)O)[C@@H](C)O [H3K4me0],Kd,AIRE–PHD1 WT [3],4.7 ± 0.8 µM
same,Kd,AIRE–PHD1 V301M,6.8 ± 0.4 µM
same,Kd,AIRE–PHD1 C311Y,> 500 µM
same,Kd,AIRE–PHD1 D297A [4],173 ± 18.6 µM
same,Kd,AIRE–PHD1 D312A [5],> 500 µM
same,Kd,AIRE–PHD1 WT [6],6.5 ± 0.2 µM
same,Kd,AIRE–PHD1 D297A [7],147 ± 6.1 µM
same,Kd,AIRE–PHD1 D312A [8],> 714 µM
O=C(O)CN(CCN(CC(=O)O)CC(=O)O)CC(=O)O [EDTA],"effect on H3 binding, in words",AIRE–PHD1,greatly reduced
"histone H3 N-terminal peptide H3K4me1 (NMR, fluorescence, ITC)",Kd,AIRE–PHD1 wild type [1],21.4 µM
same,Kd,AIRE–PHD1 wild type [2],55.6 µM
"histone H3 N-terminal peptide H3K4me0 (NMR, fluorescence, ITC)",maximum average chemical shift change,AIRE–PHD1 wild type [9],0.9 p.p.m.
